Laboratory results taken from ChEMBL document CHEMBL1149244, “Novel azido and isothiocyanato analogues of [3-(4-phenylalkylpiperazin-1-yl)propyl]bis(4-fluorophenyl)amines as potential irreversible ligands for the dopamine transporter” (J Med Chem, 2004).

Target: Sodium-dependent dopamine transporter (Rattus norvegicus, UniProt P23977)
Test: Displacement of [3H]WIN-35428 from DAT in Sprague-Dawley rat striatum
How it was run: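 Male Sprague-Dawley rat striatal membranes (homogenized in ice-cold modified Krebs-HEPES, pH 7.4; washed by centrifugation), 2.5 mg original wet weight per tube, preincubated 5 min with or without test compound. Nonspecific binding defined with 0.1 mM cocaine. Filtration on BSA-presoaked GF/B filters, scintillation counting. Triplicates. IC50 and Hill coefficient reported.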

Sequence of Sodium-dependent dopamine transporter (P23977 whole entry): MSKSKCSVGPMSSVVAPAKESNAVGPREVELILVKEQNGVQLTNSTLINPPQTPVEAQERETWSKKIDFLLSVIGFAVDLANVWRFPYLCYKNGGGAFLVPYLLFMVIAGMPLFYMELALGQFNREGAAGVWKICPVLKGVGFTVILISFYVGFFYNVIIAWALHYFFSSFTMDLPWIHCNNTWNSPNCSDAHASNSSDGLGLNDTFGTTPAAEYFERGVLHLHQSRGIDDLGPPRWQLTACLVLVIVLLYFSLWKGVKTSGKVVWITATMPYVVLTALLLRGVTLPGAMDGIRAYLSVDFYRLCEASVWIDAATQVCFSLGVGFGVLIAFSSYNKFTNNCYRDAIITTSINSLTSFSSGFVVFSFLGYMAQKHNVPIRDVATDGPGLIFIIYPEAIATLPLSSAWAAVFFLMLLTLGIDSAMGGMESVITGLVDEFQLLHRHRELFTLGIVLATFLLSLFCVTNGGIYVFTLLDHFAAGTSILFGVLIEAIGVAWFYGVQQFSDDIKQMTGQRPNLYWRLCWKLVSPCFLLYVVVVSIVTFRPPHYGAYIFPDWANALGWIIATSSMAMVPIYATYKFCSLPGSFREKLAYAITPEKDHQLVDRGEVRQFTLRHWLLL

Row | IC50 [nM] | Compound
1 | 163 | [N-]=[N+]=Nc1ccc(CCN2CCN(CCCN(c3ccc(F)cc3)c3ccc(F)cc3)CC2)cc1I
2 | 75.4 | Fc1ccc(N(CCCN2CCN(Cc3ccc(N=C=S)cc3)CC2)c2ccc(F)cc2)cc1
3 | 282 | [N-]=[N+]=Nc1ccc(CCCN2CCN(CCCN(c3ccc(F)cc3)c3ccc(F)cc3)CC2)cc1I
4 | 68.3 | Fc1ccc(N(CCCN2CCN(CCc3ccc(N=C=S)cc3)CC2)c2ccc(F)cc2)cc1
5 | 242 | [N-]=[N+]=Nc1ccc(CN2CCN(CCCN(c3ccc(F)cc3)c3ccc(F)cc3)CC2)cc1I
6 | 95.5 | Fc1ccc(N(CCCN2CCN(CCCc3ccc(N=C=S)c(I)c3)CC2)c2ccc(F)cc2)cc1
7 | 19.5 | Fc1ccc(N(CCCN2CCN(CCCc3ccccc3)CC2)c2ccc(F)cc2)cc1
8 | 99.8 | Fc1ccc(N(CCCN2CCN(CCCc3ccc(N=C=S)cc3)CC2)c2ccc(F)cc2)cc1
9 | 66 | Fc1ccc(N(CCCN2CCN(CCc3ccc(N=C=S)c(I)c3)CC2)c2ccc(F)cc2)cc1
10 | 29.7 | Fc1ccc(N(CCCN2CCN(Cc3ccccc3)CC2)c2ccc(F)cc2)cc1

Row | Compound | IC50 [nM]
11 | [N-]=[N+]=Nc1ccc(CCN2CCN(CCOC(c3ccccc3)c3ccccc3)CC2)cc1I | 5.61
